Drawing on ChEMBL document CHEMBL4610039, “Design, synthesis and apoptosis-related antiproliferative activities of chelidonine derivatives” (Bioorg Med Chem Lett, 2020), this text covers IC50 and Activity for one compound.

Structures are written as SMILES. Active and inactive are the calls of the source. The rule behind the calls is not given here.

For assay [1], the system named is K562. Briefly: Antiproliferative activity against human K562 cells assessed as reduction in cell growth after 72 hrs by MTT assay. Format: functional, cell-based. Particulars: K562, 72 h. Summed up:
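Human HepG2, MCF-7, HCT-116 and K562 tumour cells plus normal L-02 hepatocytes and PBMCs were exposed to compounds for 72 h and growth was read by MTT. 5-Fu served as positive control. IC50 is the concentration inhibiting 50% of cell growth, given as mean ± standard deviation of three independent experiments.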
For orientation: Tetrazolium assays rely on reduction of a dye to a coloured formazan, in cell work by metabolically active cells.

Assay [2] deals with K562. Briefly: Induction of cell cycle arrest in human K562 cells assessed as accumulation at S phase at 0.55 uM after 72 hrs by propidium iodide staining based flow cytometry (reference value: 35.68%). Format: functional. Summed up:
(§1)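 For cell cycle, K562 cells were treated 72 h at 0, 0.55, 1.10 or 2.20 μM, with a solvent control. Cells were stained with PI and G1, S and G2/M fractions determined by flow cytometry.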
A general note: A flow cytometer gives signals particle by particle.

In assay [3] the test system is K562. Briefly: Induction of cell cycle arrest in human K562 cells assessed as accumulation at G1 phase at 1.10 uM after 72 hrs by propidium iodide staining based flow cytometry (reference value: 56.13%). The class given is functional. Summed up: as §1
The subject of assay [4] is K562. Briefly: Induction of apoptosis in human K562 cells assessed as early apoptotic cells at 0.55 uM after 48 hrs by annexin V-FITC/propidium iodide staining based flow cytometry (reference value: 2.23%). Format: functional.
Assay [5] relates to K562. Briefly: Induction of apoptosis in human K562 cells assessed as necrotic cells at 0.55 uM after 48 hrs by annexin V-FITC/propidium iodide staining based flow cytometry (reference value: 0.78%). Format: functional.
For assay [6], the system named is K562. Briefly: Induction of apoptosis in human K562 cells assessed as early apoptotic cells at 1.10 uM after 48 hrs by annexin V-FITC/propidium iodide staining based flow cytometry (reference value: 2.23%). The class given is functional.
In assay [7] the test system is K562. The experiment in a line: Induction of apoptosis in human K562 cells assessed as early apoptotic cells at 2.20 uM after 48 hrs by annexin V-FITC/propidium iodide staining based flow cytometry (reference value: 2.23%). Format: functional.
Assay [8] deals with K562. The experiment in a line: Induction of apoptosis in human K562 cells assessed as necrotic cells at 2.20 uM after 48 hrs by annexin V-FITC/propidium iodide staining based flow cytometry (reference value: 0.78%). Format: functional.
Assay [9] deals with K562. The experiment in a line: Induction of mitochondrial membrane potential loss in human K562 cells assessed as cell population with mitochondrial membrane potential collapse at 0.55 uM after 48 hrs by JC1 staining-based flow cytometry analysis (reference value: 7.04%). The class given is functional.
In assay [10] the test system is K562. Briefly: Induction of mitochondrial membrane potential loss in human K562 cells assessed as cell population with mitochondrial membrane potential collapse at 1.10 uM after 48 hrs by JC1 staining-based flow cytometry analysis (reference value: 7.04%). The class given is functional.
Assay [11] has as its system K562. The experiment in a line: Induction of apoptosis in human K562 cells assessed as reduction in claspin level after 24 hrs by chemiluminescence based protein array analysis. Format: functional, cell-based. Summed up:
(§2)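 K562 cells were treated for 24 h, then proteins were extracted and run on a human apoptosis protein array. Chemiluminescent signals were detected with a digital imaging system.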

Assay [12] relates to K562. Briefly: Induction of apoptosis in human K562 cells assessed as reduction in catalase protein expression after 24 hrs by chemiluminescence based protein array analysis. Format: functional, cell-based. Summed up: as §2

As a reminder, the IC50 is the midpoint of a concentration-inhibition curve.

Regarding `CN1Cc2c(ccc3c2OCO3)[C@H]2[C@@H](OC(=O)CCCC(=O)OCC#CCOc3no[n+]([O-])c3S(=O)(=O)c3ccccc3)Cc3cc4c(cc3[C@H]21)OCO4`, the IC50 in the assay on K562 [1] came to 1120 nM. Moreover, the Activity worked out at 41.89% with K562 [2]; 41.27% in the assay with K562 [3]; 6.49% in the assay on K562 [4]; 1.69% with K562 [5]; 16.46% in the assay on K562 [6]; 24.84% in the assay on K562 [7]. Also, the Activity in the assay with K562 [8] amounted to 1.16%; in the assay with K562 [9], 19.29%; in the assay on K562 [10], 28.66%. Also, the outcome in the assay on K562 [11] and in the assay on K562 [12] was Active.
